Test results taken from ChEMBL document CHEMBL2062453, “Lead optimization through VLAK protocol: new annelated pyrrolo-pyrimidine derivatives as antitumor agents” (2012).

Columns and labels:
Type in all cases: functional
Malme-3M = experiment: Cytotoxicity against human MALME-3M cells after 48 hrs by SRB assay
Summary of the method: (§1)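 NCI 60-cell five-dose screen. Cells grown in RPMI 1640 with 5% FBS and 2 mM glutamine, plated at 5000–40,000 cells/well, and preincubated 24 h at 37 °C in 5% CO2. Time-zero plates fixed with TCA. Five serial dilutions of DMSO stock added, then 48 h exposure. TCA fixation, 0.4% SRB staining, absorbance read at 515 nm. GI50 from [(Ti−Tz)/(C−Tz)]×100 = 50.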

NCI-H23 = experiment: Cytotoxicity against human NCI-H23 cells after 48 hrs by SRB assay; settings: NCI-H23, 48 h
Summary of the method: (§2)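 Five-dose screen, 10-fold or ½-log dilutions, compound stock in DMSO. Cells were in RPMI 1640 with 5% FBS and 2 mM glutamine at 5000–40,000 cells/well, preincubated 24 h, 37 °C, 5% CO₂, with a time-zero plate TCA-fixed. After 48 h drug exposure, cells were TCA-fixed and stained with 0.4% SRB, read at 515 nm. GI50, TGI and LC50 were derived from time-zero, control and test absorbances.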

NCI-H322M = experiment: Cytotoxicity against human NCI-H322M cells after 48 hrs by SRB assay; summary of the method: as §2
MCF7 = experiment: Cytotoxicity against human MCF7 cells after 48 hrs by SRB assay; settings: MCF7, 48 h; summary of the method: as §1
UACC-62 = experiment: Cytotoxicity against human UACC62 cells after 48 hrs by SRB assay; settings: UACC-62, 48 h
Summary of the method: (§3)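 NCI 60-panel five-dose screen. Cells in RPMI 1640 with 5% FBS and 2 mM glutamine, plated at 5000–40,000 cells/well and preincubated 24 h at 37 °C under 5% CO2. Five 10-fold or half-log dilutions were added from a DMSO stock for 48 h. Cells were TCA-fixed (SR settled cells: 16% final), SRB-stained and read at 515 nm. GI50 was taken where (Ti−Tz)/(C−Tz)×100 = 50.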

SK-MEL-5 = experiment: Cytotoxicity against human SK-MEL-5 cells after 48 hrs by SRB assay; settings: SK-MEL-5, 48 h; summary of the method: as §2
MDA-MB-231 = experiment: Cytotoxicity against human MDA-MB-231 cells after 48 hrs by SRB assay; settings: MDA-MB-231, 48 h; summary of the method: as §1
A498 = experiment: Cytotoxicity against human A498 cells after 48 hrs by SRB assay; settings: A498, 48 h; summary of the method: as §1
DU-145 = experiment: Cytotoxicity against human DU145 cells after 48 hrs by SRB assay; settings: DU-145, 48 h; summary of the method: as §1
OVCAR-3 = experiment: Cytotoxicity against human OVCAR3 cells after 48 hrs by SRB assay; settings: OVCAR-3, 48 h; summary of the method: as §2
SW-620 = experiment: Cytotoxicity against human SW620 cells after 48 hrs by SRB assay; settings: SW-620, 48 h; summary of the method: as §3
SF-295 = experiment: Cytotoxicity against human SF295 cells after 48 hrs by SRB assay; settings: SF-295, 48 h; summary of the method: as §2
SNB-75 = experiment: Cytotoxicity against human SNB75 cells after 48 hrs by SRB assay; settings: SNB-75, 48 h; summary of the method: as §2
UO-31 = experiment: Cytotoxicity against human UO31 cells after 48 hrs by SRB assay; settings: UO-31, 48 h; summary of the method: as §3
NCI-H226 = experiment: Cytotoxicity against human NCI-H226 cells after 48 hrs by SRB assay; settings: NCI-H226, 48 h; summary of the method: as §2
OVCAR-4 = experiment: Cytotoxicity against human OVCAR4 cells after 48 hrs by SRB assay; settings: OVCAR-4, 48 h; summary of the method: as §2
RXF 393 = experiment: Cytotoxicity against human RXF393 cells after 48 hrs by SRB assay; settings: RXF 393, 48 h; summary of the method: as §2
SF-539 = experiment: Cytotoxicity against human SF539 cells after 48 hrs by SRB assay; settings: SF-539, 48 h; summary of the method: as §2
CAKI-1 = experiment: Cytotoxicity against human Caki1 cells after 48 hrs by SRB assay; settings: CAKI-1, 48 h; summary of the method: as §1
TK-10 = experiment: Cytotoxicity against human TK10 cells after 48 hrs by SRB assay; settings: TK-10, 48 h; summary of the method: as §3
OVCAR-8 = experiment: Cytotoxicity against human OVCAR8 cells after 48 hrs by SRB assay; settings: OVCAR-8, 48 h; summary of the method: as §2
Hs-578T = experiment: Cytotoxicity against human Hs578T cells after 48 hrs by SRB assay; summary of the method: as §1
BT-549 = experiment: Cytotoxicity against human BT549 cells after 48 hrs by SRB assay; settings: BT-549, 48 h; summary of the method: as §1
M14 = experiment: Cytotoxicity against human M14 cells after 48 hrs by SRB assay; settings: M14, 48 h; summary of the method: as §1
EKVX = experiment: Cytotoxicity against human EKVX cells after 48 hrs by SRB assay; summary of the method: as §1
KM12 = experiment: Cytotoxicity against human KM12 cells after 48 hrs by SRB assay; settings: KM12, 48 h; summary of the method: as §1
HOP-62 = experiment: Cytotoxicity against human HOP62 cells after 48 hrs by SRB assay; settings: HOP-62, 48 h; summary of the method: as §1

CSC1=Nc2c(c(C)c(-c3ccccc3)n2CCCN2CCCCC2)C2=NC(=O)CC(C)N12 (stereo not given)
GI50 (Malme-3M): 2.34 µM | LC50 (Malme-3M): 53.7 µM | TGI (Malme-3M; read-out: pTGI (converted)): 7.24 µM | GI50 (NCI-H23): 2.95 µM | LC50 (NCI-H23): > 100 µM | TGI (NCI-H23; read-out: pTGI (converted)): > 100 µM | GI50 (NCI-H322M): 6.17 µM | LC50 (NCI-H322M): > 100 µM | TGI (NCI-H322M; read-out: pTGI (converted)): 89.1 µM | GI50 (MCF7): 2.88 µM | LC50 (MCF7): 61.7 µM | TGI (MCF7; read-out: pTGI (converted)): 11.2 µM | GI50 (UACC-62): 2.82 µM | LC50 (UACC-62): 38 µM | TGI (UACC-62; read-out: pTGI (converted)): 14.1 µM | GI50 (SK-MEL-5): 2 µM | LC50 (SK-MEL-5): 14.8 µM | TGI (SK-MEL-5; read-out: pTGI (converted)): 4.9 µM | GI50 (MDA-MB-231): 1.82 µM | LC50 (MDA-MB-231): > 100 µM | TGI (MDA-MB-231; read-out: pTGI (converted)): 9.55 µM | GI50 (A498): 3.16 µM | LC50 (A498): > 100 µM | TGI (A498; read-out: pTGI (converted)): 9.12 µM | GI50 (DU-145): 3.39 µM | LC50 (DU-145): > 100 µM | TGI (DU-145; read-out: pTGI (converted)): 27.5 µM | GI50 (OVCAR-3): 2.4 µM | LC50 (OVCAR-3): 53.7 µM | TGI (OVCAR-3; read-out: pTGI (converted)): 8.51 µM | GI50 (SW-620): 2.4 µM | LC50 (SW-620): 32.4 µM | TGI (SW-620; read-out: pTGI (converted)): 10.5 µM | GI50 (SF-295): 2.57 µM | LC50 (SF-295): 69.2 µM | TGI (SF-295; read-out: pTGI (converted)): 10.2 µM | GI50 (SNB-75): 2.69 µM | LC50 (SNB-75): > 100 µM | TGI (SNB-75; read-out: pTGI (converted)): 21.9 µM | GI50 (UO-31): 5.01 µM | LC50 (UO-31): 75.9 µM | TGI (UO-31; read-out: pTGI (converted)): 24 µM | GI50 (NCI-H226): 3.55 µM | LC50 (NCI-H226): > 100 µM | TGI (NCI-H226; read-out: pTGI (converted)): > 100 µM | GI50 (OVCAR-4): 2.57 µM | LC50 (OVCAR-4): > 100 µM | TGI (OVCAR-4; read-out: pTGI (converted)): 17.8 µM | GI50 (RXF 393): 1.51 µM | LC50 (RXF 393): 25.1 µM | TGI (RXF 393; read-out: pTGI (converted)): 4.68 µM | GI50 (SF-539): 6.46 µM | LC50 (SF-539): > 100 µM | TGI (SF-539; read-out: pTGI (converted)): 87.1 µM | LC50 (CAKI-1): > 100 µM | TGI (CAKI-1; read-out: pTGI (converted)): 18.6 µM | GI50 (TK-10): 2.88 µM | LC50 (TK-10): > 100 µM | TGI (TK-10; read-out: pTGI (converted)): 9.33 µM | GI50 (OVCAR-8): 3.72 µM | LC50 (OVCAR-8): > 100 µM | TGI (OVCAR-8; read-out: pTGI (converted)): 30.9 µM | GI50 (Hs-578T): 2.29 µM | LC50 (Hs-578T): 97.7 µM | TGI (Hs-578T; read-out: pTGI (converted)): 7.94 µM | GI50 (BT-549): 2.63 µM | LC50 (BT-549): 85.1 µM | TGI (BT-549; read-out: pTGI (converted)): 9.55 µM | GI50 (M14): 3.63 µM | LC50 (M14): 64.6 µM | TGI (M14; read-out: pTGI (converted)): 17.4 µM | GI50 (EKVX): 3.02 µM | LC50 (EKVX): > 100 µM | TGI (EKVX; read-out: pTGI (converted)): 20 µM | GI50 (KM12): 3.16 µM | LC50 (KM12): 33.9 µM | TGI (KM12; read-out: pTGI (converted)): 11 µM | GI50 (HOP-62): 3.16 µM | LC50 (HOP-62): > 100 µM | TGI (HOP-62; read-out: pTGI (converted)): 26.3 µM
